Data published in paper PMC6543826 (Bioorganic chemistry, 2018).
Where “and” joins values, the source holds several entries; their conditions need not be identical. Identical values can stand only once.

How the values were obtained:
OVCAR-8 = experiment: cells; format: cell-based; settings: OVCAR-8, 10^−5 M, 48 h
SK-MEL-2 = experiment: cells; format: cell-based; settings: SK-MEL-2, 10^−5 M, 48 h
RPMI-8226 = experiment: cells; format: cell-based; settings: RPMI-8226, 10^−5 M, 48 h
HCT-15 = experiment: cells; format: cell-based; settings: HCT-15, 10^−5 M, 48 h
SNB-75 = experiment: cells; format: cell-based; settings: SNB-75, 10^−5 M, 48 h
SF-268 = experiment: cells; format: cell-based; settings: SF-268, 10^−5 M, 48 h
[1] = tested on: NCI-60 panel of tumor cell lines
LOX IMVI = experiment: cells; format: cell-based; settings: 10^−5 M, 48 h
M14 = experiment: cells; format: cell-based; settings: M14, 10^−5 M, 48 h
SK-MEL-5 = experiment: cells; format: cell-based; settings: SK-MEL-5, 10^−5 M, 48 h
HOP-62 = experiment: cells; format: cell-based; settings: HOP-62, 10^−5 M, 48 h
NCI-H226 = experiment: cells; format: cell-based; settings: NCI-H226, 10^−5 M, 48 h
HOP-92 = experiment: cells; format: cell-based; settings: HOP-92, 10^−5 M, 48 h
SK-OV-3 = experiment: cells; format: cell-based; settings: SK-OV-3, 10^−5 M, 48 h
K-562 = experiment: cells; format: cell-based; settings: K-562, 10^−5 M, 48 h
EKVX = experiment: NCI-60 SRB screen, Non-small cell lung cancer; format: cell-based, human; settings: 10^−5 M, 48 h
MALME-3M = experiment: cells; format: cell-based; settings: MALME-3M, 10^−5 M, 48 h
OVCAR-5 = experiment: cells; format: cell-based; settings: OVCAR-5, 10^−5 M, 48 h
SNB-19 = experiment: cells; format: cell-based; settings: SNB-19, 10^−5 M, 48 h
U251 = experiment: cells; format: cell-based; settings: U251, 10^−5 M, 48 h
HCT-116 = experiment: cells; format: cell-based; settings: HCT-116, 10^−5 M, 48 h
PC-3 = experiment: cells; format: cell-based; settings: PC-3, 10^−5 M, 48 h
MOLT-4 = experiment: cells; format: cell-based; settings: MOLT-4, 10^−5 M, 48 h
MDA-MB-468 = experiment: cells; format: cell-based; settings: MDA-MB-468, 10^−5 M, 48 h
UACC-62 = experiment: cells; format: cell-based; settings: UACC-62, 10^−5 M, 48 h
ERK2 = ERK2 (Rattus norvegicus, UniProt P63086); experiment: in vitro radioactive kinase assay, Ets-1 phosphorylation by ERK2; format: biochemical; settings: ERK2 IC50 at 100 μM ATP /10mM Ets-1, Table 4; 100 μM ATP /10mM Ets-1
Sequence of ERK2 (P63086 whole entry): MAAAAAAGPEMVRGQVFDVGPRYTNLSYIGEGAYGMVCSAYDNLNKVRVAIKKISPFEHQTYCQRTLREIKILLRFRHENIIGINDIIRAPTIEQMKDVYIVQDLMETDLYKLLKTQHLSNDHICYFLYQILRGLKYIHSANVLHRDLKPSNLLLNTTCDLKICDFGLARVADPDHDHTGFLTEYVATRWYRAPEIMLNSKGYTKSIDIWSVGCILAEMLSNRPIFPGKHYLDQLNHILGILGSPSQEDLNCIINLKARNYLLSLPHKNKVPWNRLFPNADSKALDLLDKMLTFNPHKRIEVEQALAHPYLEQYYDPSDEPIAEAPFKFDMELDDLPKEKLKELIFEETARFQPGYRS
How it was run: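 Activated rat ERK2 (2 nM) was tested with His-Ets-1 (1–138) at 28–30 °C in HEPES pH 7.5 buffer with 11 mM MgCl2, BSA and 5% DMSO. Reactions were started with [γ-32P]ATP (10 or 100 μM).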

T-47D = experiment: cells; format: cell-based; settings: T-47D, 10^−5 M, 48 h
NCI-H322M = experiment: cells; format: cell-based; settings: 10^−5 M, 48 h
KM 12 = experiment: cells; format: cell-based; settings: KM 12, 10^−5 M, 48 h
NCI-H522 = experiment: cells; format: cell-based; settings: NCI-H522, 10^−5 M, 48 h
UO-31 = experiment: cells; format: cell-based; settings: UO-31, 10^−5 M, 48 h
SK-MEL-28 = experiment: cells; format: cell-based; settings: SK-MEL-28, 10^−5 M, 48 h
A498 = experiment: NCI-60 SRB screen, Renal cancer; format: cell-based, human; settings: A498, 10^−5 M, 48 h
NCI-H460 = experiment: cells; format: cell-based; settings: NCI-H460, 10^−5 M, 48 h
OVCAR-4 = experiment: cells; format: cell-based; settings: OVCAR-4, 10^−5 M, 48 h
IGROV1 = experiment: cells; format: cell-based; settings: IGROV1, 10^−5 M, 48 h
NCI-H23 = experiment: cells; format: cell-based; settings: NCI-H23, 10^−5 M, 48 h
OVCAR-3 = experiment: cells; format: cell-based; settings: OVCAR-3, 10^−5 M, 48 h
DU-145 = experiment: cells; format: cell-based; settings: DU-145, 10^−5 M, 48 h
SN12C = experiment: cells; format: cell-based; settings: 10^−5 M, 48 h
SF-539 = experiment: cells; format: cell-based; settings: SF-539, 10^−5 M, 48 h
BT-549 = experiment: cells; format: cell-based; settings: BT-549, 10^−5 M, 48 h
MCF7 = experiment: cells; format: cell-based; settings: MCF7, 10^−5 M, 48 h
RXF 393 = experiment: cells; format: cell-based; settings: RXF 393, 10^−5 M, 48 h
A549/ATCC = experiment: cells; format: cell-based; settings: A549/ATCC, 10^−5 M, 48 h
SW-620 = experiment: cells; format: cell-based; settings: SW-620, 10^−5 M, 48 h
HCC-2998 = experiment: cells; format: cell-based; settings: HCC-2998, 10^−5 M, 48 h
MDA-MB-435 = experiment: cells; format: cell-based; settings: MDA-MB-435, 10^−5 M, 48 h
ACHN = experiment: cells; format: cell-based; settings: 10^−5 M, 48 h
CCRF-CEM = experiment: cells; format: cell-based; settings: 10^−5 M, 48 h
HT29 = experiment: cells; format: cell-based; settings: HT29, 10^−5 M, 48 h

SMILES: Cn1c(=O)c2c3c(oc2c2ccccc21)C(=O)c1ccccc1C3=O [3e, 5-Methylnaphtho[2′,3′:4,5]furo[3,2-c]quinoline-6,7,12(5H)-trione]
- Growth percent (G%) (OVCAR-8): 85.32%
- Growth percent (G%) (SK-MEL-2): 92.64%
- Growth percent (G%) (RPMI-8226): 51.06%
- Growth percent (G%) (HCT-15): 85.01%
- Growth percent (G%) (SNB-75): 64.39%
- Growth percent (G%) (SF-268): 95.35%
- NCI Cytotoxicity Screening Average G% ([1]; Table 4, 10 μM one-dose screen): 74%
- Average G% ([1]; average over tested NCI-60 cell lines, 10^−5 M (10 μM), 48 h): 74% and 74.32%
- Growth percent (G%) (LOX IMVI): 76.59%
- Growth percent (G%) (M14): 85.59%
- Growth percent (G%) (SK-MEL-5): 76.95%
- Growth percent (G%) (HOP-62): 81.77%
- Growth percent (G%) (NCI-H226): 73.22%
- Growth percent (G%) (HOP-92): 100.92%
- Growth percent (G%) (SK-OV-3): 93.55%
- Growth percent (G%) (K-562): 68.79%
- Growth percent (G%) (EKVX): 70.67%
- Growth percent (G%) (MALME-3M): 113.45%
- Growth percent (G%) (OVCAR-5): 119.92%
- Growth percent (G%) (SNB-19): 93.29%
- Growth percent (G%) (U251): 90.22%
- Growth percent (G%) (HCT-116): 71.69%
- Growth percent (G%) (PC-3): 64.38%
- Growth percent (G%) (MOLT-4): 2.39%
- Growth percent (G%) (MDA-MB-468): −9.91%
- Growth percent (G%) (UACC-62): 77.03%
- IC50 (ERK2): 21 ± 5.6 µM
- Growth percent (G%) (T-47D): 9.70%
- Growth percent (G%) (NCI-H322M): 96.16%
- Growth percent (G%) (KM 12): 91.54%
- Growth percent (G%) (NCI-H522): 50.55%
- Growth percent (G%) (UO-31): 54.76%
- Growth percent (G%) (SK-MEL-28): 111.89%
- Growth percent (G%) (A498): 93.29%
- Growth percent (G%) (NCI-H460): 78.50%
- Growth percent (G%) (OVCAR-4): 4.38%
- Growth percent (G%) (IGROV1): 68.65%
- Growth percent (G%) (NCI-H23): 78.33%
- Growth percent (G%) (OVCAR-3): 21.58%
- Growth percent (G%) (DU-145): 90.97%
- Growth percent (G%) (SN12C): 81.84%
- Growth percent (G%) (SF-539): 97.17%
- Growth percent (G%) (BT-549): 77.38%
- Growth percent (G%) (MCF7): 68.38%
- Growth percent (G%) (RXF 393): 100.91%
- Growth percent (G%) (A549/ATCC): 81.67%
- Growth percent (G%) (SW-620): 86.24%
- Growth percent (G%) (HCC-2998): 101.82%
- Growth percent (G%) (MDA-MB-435): 103.73%
- Growth percent (G%) (ACHN): 75.49%
- Growth percent (G%) (CCRF-CEM): 19.07%
- Growth percent (G%) (HT29): 73.69%
